From PubChem
CR mimetic SO: lowers age-related superoxide in aged yeast cells. S. cerevisiae aged cells, superoxide DHE fluorescence; stronger effect = lower value. superoxide response (% of plate mean), % at 10 µM. actives 0.18% (n = 330,000). AID 2690;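 active = superoxide response under a set limit, about three screen SD below normal, cut at about 65% in these data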;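 also: yeast aged for seven days with compound at 30 °C before DHE staining; 100% = average MFI of all compound-treated wells on the plate with controls excluded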
PglD DTNB: inhibitors of Campylobacter jejuni PglD acetyltransferase. inhibition, % at 12.5 µM. purified PglD enzyme, DTNB colorimetric CoA detection. actives 0.098% (n = 360,000); in the data active = inhibition above about 16%, passing the limit was not always enough
Cneo AK release: Cryptococcus neoformans lysis via adenylate kinase release; lysis activity, % at 15 µM; actives 0.2% (n = 360,000); C. neoformans lysis, adenylate kinase release luminescence, 4 h; normalised: neutral wells 0, clomiphene wells 100;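 active = mean lysis activity across replicates of at least 80%, whatever share of replicates individually reach that level; inactive = mean lysis activity below 80%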
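Assay system: C. neoformans cells. Amount: yeast cell density of 5 × 10^6 cells/mL. Technique: AK luminescence. Buffer or medium: YPD. Times: static 4 h at 37 °C with compound, 1 h detection. Dosing: single-point compound dose. Read-out: lysis from increased AK signal.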
Mot1-301 SUMO: inhibitors of SUMOylation pathway: yeast Mot1-301 growth rescue; S. cerevisiae Mot1-301 growth rescue, ATP luminescence, 38.5C; percent above DMSO median, 100 means doubled; growth rescue, % at 18.8 µM; actives 1% (n = 320,000);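 active = every valid replicate shows activation above 250% relative to neutral control wells; inactive = the rest, any valid replicate at or below 250%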;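 also: OY570 slx delta 5 strain wells were the positive control but not used for scaling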
rRNA inh HTS: selective bacterial rRNA inhibition in E. coli. E. coli WT GFP vs humanized-ribosome RFP mutants, fluorescence, 24 h; stronger effect = lower value; DMSO median 0, no signal -100. GFP signal change (wild-type ribosome), % (concentration not given with the values). actives 1.6% (n = 350,000);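 active = significant combined selectivity score with lowered wild-type GFP, culture density cut under 30%, mutant RFP and density less affected; inactive = any of these conditions unmet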
Yeast Mot1 SUMO: yeast SUMO pathway inhibition in dose response; shares compounds with Mot1-301 SUMO; growth activity, percent, % at 42 µM; 2,300 tested, under 10 active; AID 493004; S. cerevisiae Mot1-301 galactose growth, ATP luminescence, 24 h; -100 = growth of slx-deleted rescue strain;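 active = Signal drops as the depositor expects, and the fitted half-maximal dose is no more than ten times the top valid tested dose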;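 also: more negative values mean stronger growth rescue toward the control strain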
An asterisk follows results filed as active; / = no result given; + = active, no number; ! = not active in a repeat; [ ] = remark or other dose. Hits are enriched below; roughly 2.2% of the tested compounds scored in any of these assays.

SMILES	CR mimetic SO	PglD DTNB	Cneo AK release	Mot1-301 SUMO	rRNA inh HTS	Yeast Mot1 SUMO
COc1cc2ccccc2cc1C(=O)Nc1ccc(CN2CCOCC2)cc1	100	1	0	394*	-6	-1
CCCc1cc(=O)oc2c3c(c4c(c12)OC(C)(C)C=C4)OC(C)C(C)C3O (stereo not given)	114	5	2	779*	/	0
Cc1ccc(Sc2cnccc2C#N)cc1	92	4	-5	618*	-3	2
CC(C)(C)Cc1nc(-c2ccccn2)no1	94	1	-1	392*	/	0
CCC(=O)N1CC2(C1)[C@H](c1ccc(-c3ccccc3C)cc1)[C@H](CO)N2C(C)=O	/	/	/	/	0	/
CCC(=O)N[C@@H]1C=C[C@H](CC(=O)NCc2ccccc2F)O[C@H]1CO	/	-4	-1	/	-6	/
CCCNC(=O)c1cc2c(C(F)(F)F)nn(C)c2s1	85	-4	-2	859*	/	0
O=C(CNC(=O)c1ccc(Br)o1)Nc1ccc(N2CCCCCC2)cc1	/	-4	4	/	-11	/
Cc1cc(C)n2nc(C(=O)OCC(=O)Nc3ccc(Cl)cc3)nc2n1	/	5	-1	/	12	/
Cc1nn(C)c(C)c1-c1c(C#N)c(N)nc2c1CCCCCC2	90	-1	-1	+	-2	0
Cc1noc(C)c1NC(=O)Nc1cccc2c1O[C@H](CN(C)C(=O)Nc1ccc3c(c1)OCO3)[C@H](C)CN([C@@H](C)CO)C2=O	/	-1	-5	/	0	/
Cc1nnc(C)n1/N=C/c1cc2ccccc2nc1Cl	99	-3	6	608*	3	0
O=C(N/N=C/c1ccc2c(c1)OCO2)c1ccc2c(c1)OCO2	106	5	-2	8	-3	/
CN(C)c1ccc(C(CNS(=O)(=O)c2ccc([N+](=O)[O-])cc2)N2CCOCC2)cc1 (stereo not given)	85	-8	0	575*	5	0
COC(=O)C1=C(C)NC(C)=C([N+](=O)[O-])C1c1ccccc1C(F)(F)F (stereo not given)	104	-1	1	497*!	-4	-1
CC1CCCC(C)N1/N=C/c1cc(Br)cc(Br)c1O (stereo not given)	101	-2	0	476*	/	-1
O=C(CSc1nnc(NC(=O)CN2CCOCC2)s1)Nc1ccccc1	84	-3	-7	+	/	0
N=c1n(CCCOc2ccc(Br)cc2)c2ccccc2n1CC(N)=O	93	2	-2	363*	-1	0
C[C@@H]1CN([C@H](C)CO)C(=O)c2cc(C#C[C@@H](C)O)cnc2O[C@@H]1CN(C)Cc1ccccn1	/	1	-4	/	0	/
COC(=O)c1cc(OC)c(OC)cc1NC(=S)Nc1cccc(Cl)c1	96	2	-2	45	/	/
COc1ccc(CC(=O)N2CCc3cc(OC)c(OC)cc3C2)cc1	104	4	0	-4	5	/
CC1=C(C#N)S(=O)(=O)C(C#N)C(c2ccccc2)C1 (stereo not given)	109	-1	-1	502*	-7	-1
COc1cc(F)ccc1S(=O)(=O)N1CCN(C23CC4CC(CC(C4)C2)C3)CC1	103	-1	1	-22	/	/
Cc1ccccc1Nc1c([N+](=O)[O-])ccc2c1=NC1(CCCCC1)N=2	123	-5	6	768*	6	0
COc1cccc(-c2ccc3c(c2)[C@@H]2[C@@H](CCN2S(=O)(=O)c2ccccc2C)[C@H](CO)N3C)c1	/	-1	-3	/	1	/
SMILES	CR mimetic SO	PglD DTNB	Cneo AK release	Mot1-301 SUMO	rRNA inh HTS	Yeast Mot1 SUMO
COc1ccc(S(=O)(=O)N(C)C[C@H]2OCCCC[C@H](C)Oc3ccc(NC(=O)C4CCCCC4)cc3C(=O)N([C@@H](C)CO)C[C@@H]2C)cc1	/	0	2	/	-1	/
C[C@H](CO)N1C[C@H](C)[C@@H](CN(C)S(=O)(=O)c2cccs2)Oc2c(NC(=O)C3CCOCC3)cccc2C1=O	/	2	-3	/	3	/
Cc1cc(=O)oc2c3c(cc(OCC(=O)N4CCC(C(=O)O)CC4)c12)OC(C)(C)CC3	81	3	0	16	/	/
OCC1(Cc2cccc(Cl)c2)CCCN(Cc2ccc(F)c(F)c2)C1 (stereo not given)	105	0	-1	382*	-54	-1
Cc1cc(NCc2ccccn2)n2ncc(-c3ccc(Cl)cc3)c2n1	105	-3	-1	101	16	/
COc1ccc(N2CCN(CCCNC(=O)C(=O)c3c(C)[nH]c4ccccc34)CC2)cc1	104	-2	2	413*	-1	0[21 µM]
